Screening data from PubChem BioAssay.
MrgX1 antag: antagonists of human MrgX1 receptor, primary screen, HEK293 cells, Fluo-4 calcium flux | BAM8-22 antagonism; hits give low values | B-score at 10 µM | hit rate 1.3% among 310,000 | AID 588676, 2011;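 active means calcium-response B-score plate-corrected more than 3 library SD below zero, starting fluorescence within 5 deviations, no agonist response on first addition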;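 further: peak minus trough fluorescence over baseline after final BAM8-22 challenge near maximal dose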
Target sequence (Q96LB2 whole entry, looked up): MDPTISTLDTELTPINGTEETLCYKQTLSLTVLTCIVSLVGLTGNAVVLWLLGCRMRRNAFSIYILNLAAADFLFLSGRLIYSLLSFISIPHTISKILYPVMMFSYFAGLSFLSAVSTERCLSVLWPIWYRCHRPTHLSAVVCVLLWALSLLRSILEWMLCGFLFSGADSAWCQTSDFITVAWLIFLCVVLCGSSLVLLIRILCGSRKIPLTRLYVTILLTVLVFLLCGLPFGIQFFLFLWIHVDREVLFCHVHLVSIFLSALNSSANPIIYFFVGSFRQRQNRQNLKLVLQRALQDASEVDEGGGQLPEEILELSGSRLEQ
MrgX1 ag: agonists of human MrgX1 receptor, primary screen, HEK293 cells, Fluo-4 calcium flux. Fluo-4 calcium fluorescence, agonist mode; hits give high values. B-score at 10 µM. hit rate 0.44% among 310,000. AID 588627, 2011;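 active means calcium response B-score plate-corrected fluorescence ratio at least 3 library SD, with starting fluorescence B-score inside 5 SD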
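System: HEK293 cells stably expressing human MrgX1 receptor; Dosing: test compound in the initial addition of three; Schedule: overnight plating, then 30 min 37 °C plus 30 min room-temperature dye loading; Detection: kinetic calcium dye fluorescence, Fluo-4 NW; Controls: per-plate positive and negative controls for Z′ factor.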
RGS4 act: RGS4 potentiators or activators, primary screen, cell-based, HEK293 M3R inducible RGS4, calcium flux; hit rate 0.92% among 310,000; B-score at 10 µM; carbachol calcium flux Fluo4; hits give low values;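 active means B-score of the integrated calcium signal more than 4 SD below the library mean, with starting fluorescence not abnormally high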;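 further: negative B-score means reduced calcium response which marks RGS4 activation or potentiation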
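Assay system: HEK293 FlpIn-TREx cells, stable M3R, doxycycline-inducible RGS4 / Probe or stimulus: carbachol, ECmax concentration / Times: overnight RGS4 induction, 30 min dye load 37 °C, 20 min compound RT / Signal: kinetic calcium fluorescence imaging with Fluo4-AM dye, 2 µM / Measure: Agonist-evoked peak-minus-minimum fluorescence over baseline, integrated ratio, B score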
MrgX1 allo act: positive allosteric modulators of MrgX1, primary screen, HEK293 cells, Fluo-4 calcium flux | FDSS; hits give high values | AID 588675, 2011 | hit rate 0.63% among 310,000 | B-score at 10 µM | Mas-related G-protein coupled receptor member X1 (Homo sapiens), Q96LB2;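 active means plate-corrected calcium response at least 3 library SD above typical, normal starting fluorescence, not activating the receptor alone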;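 further: compound read alongside a low EC10 to EC30 dose of BAM8-22 agonist; peak minus trough fluorescence over baseline measured at the second addition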
RGS4 block: RGS4 inhibitors, primary screen, cell-based, HEK293 M3R inducible RGS4, calcium flux. Fluo-4 calcium flux; hits give high values; triggered by carbachol at its EC20. B-score at 10 µM. hit rate 0.45% among 310,000;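 active means B-score, a plate-corrected calcium signal, over three deviations above library mean, with baseline fluorescence within five deviations of library mean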;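 further: RGS4 expression induced by doxycycline in cells with stable M3 receptor; B-score is computed from the integrated fluorescence ratio over baseline after carbachol; higher B-score means a larger calcium signal and so more RGS4 inhibition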
Target sequence (P49798 whole entry, looked up): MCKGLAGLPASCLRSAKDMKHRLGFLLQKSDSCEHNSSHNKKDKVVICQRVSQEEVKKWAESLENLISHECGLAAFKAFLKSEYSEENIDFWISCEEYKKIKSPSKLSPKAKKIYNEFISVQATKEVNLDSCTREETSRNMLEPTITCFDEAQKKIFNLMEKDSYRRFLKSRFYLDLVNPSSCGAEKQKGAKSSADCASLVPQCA
* hit, by the source's call; i = inactive; nt = no result shown. The list is not random: actives were taken first. Their share in the collection is about 3.5%.

SMILES	MrgX1 antag	MrgX1 ag	RGS4 act	MrgX1 allo act	RGS4 block
CC1CCC(NC(=O)CNC(=S)N2CC3CC(C2)c2cccc(=O)n2C3)CC1 (stereo not drawn)	i	i	i	i	i
Cc1cc(C=C2C(=O)N(C)C(=S)N(C)C2=O)c(C)n1C1CCCCC1	i	47*	i	i	i
Cc1cc(O)c2c(C)c(CC(=O)N3C[C@H]4C[C@@H](C3)c3cccc(=O)n3C4)c(=O)oc2c1	-5.2*	i	i	i	i
O=C1Nc2ccc(Br)cc2C(c2ccc(Cl)cc2)=NC1O (stereo not drawn)	i	i	i	i	i
C=C(C=O)C[C@@H]1C[C@H](O)C2OC3C[C@]4(C)OC5/C=C\CC6OC7C(CC=CCC6OC5CCCC4OC3CC2O1)OC1CC2OC3CC(=O)OC3C[C@@H](C)C[C@@]2(C)OC1C[C@@H]7C (stereo partly drawn)	nt	nt	-9.7*	nt	i
Cc1ccccc1N1C(=O)NC(=O)/C(=C\c2ccc3c(c2)CCCN3Cc2ccccc2)C1=O	i	32*	i	i	i
Cc1[nH]c2ccccc2c1C(=O)C(=O)N1CCC2(CC1)OCCO2	i	i	i	i	i
COC(=O)C1=C(c2ccc(S(C)(=O)=O)cc2)C[C@@H]2CC[C@H]1N2C(=O)NCCO	i	i	i	i	i
O=C(Cn1cnc2sc3c(c2c1=O)CCCC3)NCCCC(=O)N1CCC2(CC1)OCCO2	i	i	i	i	i
CN(C)CCSC1c2ccccc2CSc2ccccc21 (stereo not drawn)	i	i	-9.1*	i	i
O=C1/C(=C\c2ccccc2)C2OCC=C3CN4CCC56c7ccccc7N1C5C2C3CC46 (stereo not drawn)	-6.6*	i	i	i	i
OC(CNCCc1c[nH]c2ccccc12)c1ccccc1 (stereo not drawn)	i	i	i	i	i
CCOc1ccc(N2C(=O)CC(=O)NC2=O)cc1	i	i	i	i	i
CC(C)(C)n1c(O)c(C=Nc2ccc3c(c2)CCC3)c(=O)[nH]c1=O	i	i	-7.1*	i	i
COc1ccc(C(=O)C2CCCN(C3CSCCSC3)C2)cc1OC (stereo not drawn)	i	i	-7.5*	i	i
O=[N+]([O-])c1cc(O)c(O)c([N+](=O)[O-])c1	-5.4*	i	nt	i	nt
O=C1NC(=O)N(Cc2ccccc2)C(=O)/C1=C/c1cnn(-c2ccccc2)c1	-5.5*	i	i	i	i
CN1C(=O)/C(=C/c2ccc(N3CCCCCC3)o2)C(=O)NC1=S	i	32*	i	i	i
CN1Cc2c(c(C#N)c(N)n(C)c2=S)CC1(C)C	i	i	-9.3*	i	i
CCCOc1ccc(C(=O)NC(=S)N2C[C@H]3C[C@H](C2)c2cccc(=O)n2C3)cc1	i	i	i	i	i
COc1ccc(C(=O)O/N=C(/C(N)=O)P(=O)(OC(C)C)OC(C)C)cc1	i	i	-7.7*	i	i
COc1ccc(C(=O)C2CN(C)CC2c2ccc(Cl)cc2)cc1 (stereo not drawn)	i	i	-7.2*	i	i
C=C1C(=O)O[C@@H]2C[C@@H](C)[C@@H]3C4OC4C(=O)[C@@]3(C)[C@@H](O)[C@H]12 (stereo partly drawn)	i	i	i	i	5.2*
O=c1[nH]c(=O)n(CCc2ccccc2)c(O)c1C=NC1CC1	i	i	i	i	i
Cc1ccccc1Cc1c(C)nc2nc(SCC(=O)N3CCC4(CC3)OCCO4)nn2c1C	i	i	i	i	i
SMILES	MrgX1 antag	MrgX1 ag	RGS4 act	MrgX1 allo act	RGS4 block
C=CCc1ccc(OC)cc1	i	i	nt	i	nt
O=C1OC(c2ccc([N+](=O)[O-])cc2)=N/C1=C/N1CC2CC(C1)c1cccc(=O)n1C2 (stereo not drawn)	i	57*	i	i	i
Cn1cc(/C=C2\C(=O)NC(=O)N(c3ccccc3)C2=O)c2ccccc21	i	i	-7.8*	i	i
Cc1c(C(=O)N2CCC3(CC2)OCCO3)oc2ccccc12	i	i	i	i	i
O=C1NC(=O)N(Cc2ccccc2)C(=O)/C1=C/c1cnc(-c2ccccc2)nc1	i	i	i	i	i
CC(=O)Nc1nnc(CCN(CCc2nnc(NC(C)=O)s2)[N+](=O)[O-])s1	i	i	i	i	i
Cc1c(C=O)c2ccccc2n1Cc1ccc([N+](=O)[O-])cc1	-5.3*	i	i	i	i
COc1ccc(C(=O)C2CCCN(Cc3cnc(C)s3)C2)cc1OC (stereo not drawn)	i	i	i	i	i
O=P(Nc1ccccc1)(Nc1ccccc1)Oc1cccc(Cl)c1	i	i	i	i	i
CN=C1CN(O)C(c2ccccc2)=c2cc(Cl)ccc2=N1	i	i	i	9.6*	i
O=[N+]([O-])c1ccc(N2CCCC2)c2ccncc12	-5.1*	i	i	i	i
CN1C[C@H](CO)C=C2c3cccc4[nH]cc(c34)C[C@H]21	i	36*	i	i	i
CCOc1ccc(-c2cc(C)[n+](CCO)c(-c3ccc(OCC)cc3)c2)cc1	i	i	i	i	i
CC1CN(C(=O)CCC(=O)N2CCC3(CC2)OCCO3)c2cc(Cl)ccc2O1 (stereo not drawn)	i	i	i	i	i
CC(C)OCCCNC(=O)c1c(N)n(CC2CCCO2)c2nc3ccccc3nc12 (stereo not drawn)	i	i	-7.2*	i	i
CCC1C=CC=CC[C@H](C)[C@@H](O)[C@](C)(O)C(=O)[C@@H](C)[C@H](O)[C@@H](C)C(=O)[C@H](C)[C@@H](O)[C@H](C)C=CC(=O)OC2[C@@H](C)C(CC1)OC1(CC[C@@H](C)C(C[C@H](C)O)O1)[C@@H]2C (stereo partly drawn)	-4.8*	i	nt	i	nt
COc1cccc(CNCCc2cccc(F)c2)c1OC	i	i	i	i	i
Brc1ccc(-[n+]2c(-c3ccccc3)cc(-c3ccccc3)cc2-c2ccccc2)cc1	i	i	-8.6*	i	i
COC(=O)C1=C(c2cc3ccccc3o2)C[C@@H]2CC[C@H]1N2C(=O)NCc1ccc(C(F)(F)F)cc1	i	i	i	9.2*	i
N#CC(C#N)=Cc1cccnc1	-4.6*	i	i	i	i
